Results on nine molecules are retold here after ChEMBL document CHEMBL4385668, “Synthesis and in vitro anticancer activity of new gemcitabine-nucleoside analogue dimers containing methyltriazole or ester-methyltriazole linker” (Bioorg Med Chem Lett, 2019).

Series [1] in a line: Drug metabolism in human HeLa cells assessed as gemcitabine release incubated for 12 hrs by HPLC/MS method. The series is classed as ADME, cell-based. A digest of the protocol:
(§1)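 HeLa cells were incubated with the dimer at 37 °C for 12 h. Cell lysate was analysed by HPLC/MS for released gemcitabine, the deamination product dFdU and the thymidine-triazole fragment. A separately synthesized sample of the thymidine-triazole fragment was used as the reference.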

Series [2] is described as follows: Drug metabolism in human HeLa cells assessed as 3'-[4-(hydroxymethyl)-(1,2,3-triazol-1-yl)]-3'-deoxythymidine release incubated for 12 hrs by HPLC/MS method. The series is classed as ADME, cell-based. An outline of the steps: as §1
The nature of series [3]: Drug metabolism in human HeLa cells assessed as 2',2'-difluoro-2'-deoxyuridine release incubated for 12 hrs by HPLC/MS method. In kind it is ADME, cell-based. An outline of the steps:
as §1

The next series deals with HeLa. In words: Cytotoxicity in human HeLa cells assessed as reduction in cell viability incubated for 72 hrs by SRB assay. The series is classed as functional, cell-based. An outline of the steps:
(§2)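 SRB assay of cell viability in human cancer lines (HeLa, KB, A549, U87, HepG2) and normal dermal fibroblasts (HDF). IC50 values are […] of three independent experiments.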

The test system of the next series is KB. Put plainly: Cytotoxicity in human KB cells assessed as reduction in cell viability incubated for 72 hrs by SRB assay. The series is classed as functional, cell-based. A digest of the protocol:
as §2

For another series, the system named is A549. In words: Cytotoxicity in human A549 cells assessed as reduction in cell viability incubated for 72 hrs by SRB assay. In kind it is functional, cell-based. The conditions noted are these: A549, 72 h. An outline of the steps:
as §2

Another series deals with U-87 MG. In words: Cytotoxicity in human U87 cells assessed as reduction in cell viability incubated for 72 hrs by SRB assay. The series is classed as functional, cell-based, U-87MG ATCC. An outline of the steps:
as §2

A further series has as its system HepG2. In words: Cytotoxicity in human HepG2 cells assessed as reduction in cell viability incubated for 72 hrs by SRB assay. In kind it is functional, cell-based. The conditions noted are these: HepG2, 72 h. An outline of the steps: as §2
Another series relates to NHDF. Put plainly: Cytotoxicity in human NHDF cells assessed as reduction in cell viability incubated for 72 hrs by SRB assay. The series is classed as cell-based. A digest of the protocol:
as §2

Series [4] in a line: Selectivity index, ratio of IC50 for cytotoxicity in human NHDF cells to IC50 for cytotoxicity in human HeLa cells. An outline of the steps: (§3)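 Selectivity index is the IC50 in normal HDF fibroblasts divided by the IC50 in the given cancer line.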
The nature of series [5]: Selectivity index, ratio of IC50 for cytotoxicity in human NHDF cells to IC50 for cytotoxicity in human KB cells. An outline of the steps:
as §3

Series [6] can be described thus: Selectivity index, ratio of IC50 for cytotoxicity in human NHDF cells to IC50 for cytotoxicity in human A549 cells. An outline of the steps: as §3
The nature of series [7]: Selectivity index, ratio of IC50 for cytotoxicity in human NHDF cells to IC50 for cytotoxicity in human U87 cells. A digest of the protocol:
as §3

Series [8] can be described thus: Selectivity index, ratio of IC50 for cytotoxicity in human NHDF cells to IC50 for cytotoxicity in human HepG2 cells. A digest of the protocol: as §3
The nature of series [9]: Drug level in human HeLa cells treated with 1-(3'-Deoxythymidin-3'-yl)-4-[methyloxycarbonyl-(2'-deoxy-2',2'-difluorocytidin-4N-yl)]-1H-1,2,3-triazole assessed as compound release incubated for 12 hrs by HPLC/MS method. In kind it is ADME, cell-based. An outline of the steps:
as §1

SMILES strings stand for the structures.

For `Cc1cn([C@H]2C[C@H](n3cc(COC(=O)Nc4ccn([C@@H]5O[C@H](CO)[C@@H](O)C5(F)F)c(=O)n4)nn3)[C@@H](CO)O2)c(=O)[nH]c1=O`, the Drug metabolism result in [1] is reported as “Metabolite_Detected”; in series [2], “Metabolite_Detected”; in series [3] it was “Metabolite_Notdetected”. The IC50 in the series on HeLa came out at 1.52 µM; in the series with KB, 1.55 µM; in the series on A549, 1.67 µM; in the series with U-87 MG it was 1.89 µM; with HepG2, 1.53 µM; in the series with NHDF, 6.7 µM. In addition, the “Ratio IC50” value in [4] came to 4.41; in [5], 4.32; in series [6] it was 4.01; in series [7], 3.55; in series [8], 4.38.

Regarding `Cc1cn([C@H]2C[C@H](n3cc(CO)nn3)[C@@H](CO)O2)c(=O)[nH]c1=O`, the Drug uptake result in [9] was “Active”.

For the molecule `Nc1ccn([C@@H]2O[C@H](CO)[C@@H](O)C2(F)F)c(=O)n1` [GEMCITABINE], the Drug uptake result in series [9] is given as “Active”. Besides, the IC50 in the series with HeLa came out at 9.42 µM; in the series with KB, 8.21 µM; in the series on A549, 5.05 µM; with U-87 MG it was 5.21 µM; in the series on HepG2, 4.9 µM; in the series with NHDF it was 19.4 µM. The “Ratio IC50” value in [4] came to 2.07; in series [5], 2.37; in series [6], 3.85; in series [7] it was 3.73; in series [8], 3.97.

In the case of `CC(C)(C)OC(=O)O[C@@H]1[C@@H](Cn2cc(CNc3ccn([C@@H]4O[C@H](CO)[C@@H](O)C4(F)F)c(=O)n3)nn2)O[C@@H](n2ccc(NC(=O)OCc3ccccc3)nc2=O)C1(F)F`, the IC50 in the series on HeLa stood at 3.12 µM; in the series with KB it was 3.09 µM; with A549, 3.24 µM; with U-87 MG, 3.81 µM; in the series with HepG2, 3.93 µM; in the series on NHDF it was 8.12 µM. The “Ratio IC50” value was 2.6 in series [4]; 2.63 in [5]; 2.51 in [6]; 2.13 in series [7]; 2.07 in [8].

In the case of `CC(C)(C)OC(=O)O[C@@H]1[C@@H](Cn2cc(COC(=O)Nc3ccn([C@@H]4O[C@H](CO)[C@@H](O)C4(F)F)c(=O)n3)nn2)O[C@@H](n2ccc(NC(=O)OCc3ccccc3)nc2=O)C1(F)F`, the IC50 in the series with HeLa was 0.97 µM; in the series on KB, 0.95 µM; with A549 it was 0.83 µM; with U-87 MG it was 1.09 µM; in the series with HepG2 it was 1.01 µM; with NHDF, 4.69 µM. In addition, the “Ratio IC50” value in series [4] is 4.83; in series [5], 4.94; in [6] it was 5.65; in series [7] it was 4.3; in series [8] it was 4.64.

Take `CC(C)(C)OC(=O)O[C@@H]1[C@@H](Cn2cc(CNc3ccn([C@@H]4O[C@H](CO)[C@@H](O)C4(F)F)c(=O)n3)nn2)O[C@@H](n2ccc(N)nc2=O)C1(F)F`: the IC50 in the series with HeLa is 4.11 µM; in the series on KB, 4.09 µM; with A549, 4.23 µM; in the series on U-87 MG it was 4.54 µM; in the series on HepG2, 5.19 µM; in the series with NHDF, 10.9 µM. For the same molecule, the “Ratio IC50” value in series [4] turned out to be 2.65; in series [5], 2.67; in series [6] it was 2.58; in [7], 2.4; in series [8], 2.1.

In the case of `Cc1cn([C@H]2C[C@H](n3cc(CNc4ccn([C@@H]5O[C@H](CO)[C@@H](O)C5(F)F)c(=O)n4)nn3)[C@@H](CO)O2)c(=O)[nH]c1=O`, the values for the Drug metabolism entry in series [1] and in series [3] were “Metabolite_Detected” and “Metabolite_Notdetected”, respectively. Further, the IC50 in the series with HeLa was found to be 10.9 µM; in the series with KB, 12.2 µM; in the series on A549 it was 10.6 µM; in the series on U-87 MG, 10.8 µM; with HepG2, 12.2 µM; with NHDF, 17.8 µM.

Turning to `O=C(Nc1ccn([C@@H]2O[C@H](CO)[C@@H](O)C2(F)F)c(=O)n1)OCc1cn(C[C@H]2O[C@@H](n3ccc(NC(=O)c4ccccc4)nc3=O)C(F)(F)[C@@H]2OC(=O)c2ccccc2)nn1`, the IC50 was 3.22 µM with HeLa; 3.13 µM in the series with KB; 3.32 µM in the series with A549; 3.41 µM in the series on U-87 MG; 3.51 µM in the series with HepG2; 9.12 µM in the series on NHDF. The “Ratio IC50” value in series [4] was found to be 2.83; in [5], 2.91; in [6] it was 2.75; in series [7], 2.67; in series [8], 2.6.

`Cc1cn([C@H]2C[C@H](N=[N+]=[N-])[C@@H](CO)O2)c(=O)[nH]c1=O` [ZIDOVUDINE]: the IC50 in the series with HeLa worked out at 10.8 µM; with KB, 9.77 µM; in the series with A549, 11.9 µM; in the series with U-87 MG, 11.9 µM; in the series with HepG2 it was 13 µM; in the series with NHDF it was 14.4 µM. For the same molecule, the “Ratio IC50” value worked out at 1.34 in series [4]; 1.48 in series [5]; 1.22 in series [6]; 1.21 in [7]; 1.11 in [8].
